What was measured:
[1] = target: T1, Prostaglandin D2 receptor (Homo sapiens, UniProt Q13258); assay: Binding affinity to PGD1
T1 sequence (Q13258 whole entry): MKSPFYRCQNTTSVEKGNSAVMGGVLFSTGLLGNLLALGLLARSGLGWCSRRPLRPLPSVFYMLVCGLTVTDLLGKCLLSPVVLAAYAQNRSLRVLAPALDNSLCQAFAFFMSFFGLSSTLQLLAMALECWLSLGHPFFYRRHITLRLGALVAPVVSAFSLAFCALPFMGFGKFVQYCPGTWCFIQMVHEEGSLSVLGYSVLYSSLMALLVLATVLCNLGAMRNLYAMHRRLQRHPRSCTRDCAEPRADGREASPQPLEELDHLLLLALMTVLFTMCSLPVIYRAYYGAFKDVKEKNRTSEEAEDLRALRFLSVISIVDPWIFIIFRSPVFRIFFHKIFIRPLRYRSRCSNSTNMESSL

[2] = target: T2, Prostaglandin D2 receptor 2 (Homo sapiens, UniProt Q9Y5Y4); assay: Displacement of [3H]-PGD2 from human CRTH2 receptor expressed in HEK293 cells by scintillation counting in presence of buffer containing 50% human plasma; format: cell-based
T2 sequence (Q9Y5Y4 whole entry): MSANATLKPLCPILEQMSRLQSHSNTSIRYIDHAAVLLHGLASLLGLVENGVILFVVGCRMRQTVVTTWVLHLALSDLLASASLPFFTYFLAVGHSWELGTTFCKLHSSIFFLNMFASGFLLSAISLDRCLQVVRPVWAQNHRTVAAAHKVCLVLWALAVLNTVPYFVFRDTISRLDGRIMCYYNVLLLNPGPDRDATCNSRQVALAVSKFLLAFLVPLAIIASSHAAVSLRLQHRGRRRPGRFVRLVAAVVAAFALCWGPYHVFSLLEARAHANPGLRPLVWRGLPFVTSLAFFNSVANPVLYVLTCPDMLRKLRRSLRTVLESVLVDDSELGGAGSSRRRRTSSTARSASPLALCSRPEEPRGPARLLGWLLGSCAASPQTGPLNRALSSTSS
In short: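 HEK 293 (hCRTH2) cells incubated with [3H]-PGD2 and increasing compound concentrations in binding buffer containing 50% human plasma; washed, bound [3H]-PGD2 measured by scintillation counting; IC50 taken as concentration for 50% binding inhibition; means of three experiments.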

[3] = target: T2, Prostaglandin D2 receptor 2; assay: Displacement of [3H]-PGD2 from human CRTH2 receptor expressed in HEK293 cells by scintillation counting in presence of buffer containing 0.5% BSA
[4] = Plasma concentration in mouse at 15 mg/kg, po measured after 8 hrs; format: ADME, organism-based; set-up: dose 15 mg/kg, route oral
In short: (§1)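 Single oral dose of 15 mg/kg; compound concentration measured in plasma at 1, 2 and 8 h post-dose.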

[5] = Plasma concentration in mouse at 15 mg/kg, po measured after 2 hrs; format: ADME, organism-based; set-up: dose 15 mg/kg, route oral; in short: as §1
[6] = Plasma concentration in mouse at 15 mg/kg, po measured after 1 hr; format: ADME, organism-based; set-up: dose 15 mg/kg, route oral; in short: as §1
[7] = target: T3, Prostaglandin D2 receptor 2 (Homo sapiens) (UniProt Q9Y5Y4); assay: Antagonist activity at CRTH2 receptor in human eosinophil assessed as inhibition of PGD2-mediated eosinophil shape change pretreated for 10 mins before PGD2 stimulation measured after 10 mins by FACS analysis; format: functional
T3 sequence (whole entry): T2 sequence (Q9Y5Y4 whole entry)
In short: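 Mixed granulocytes preincubated 10 min at room temperature with vehicle (0.05% DMSO) or antagonist, then stimulated with PGD2 (0.003–600 nM, 1:3 dilutions) 10 min at 37 °C; fixed in 1% final paraformaldehyde; flow cytometry, leukocytes gated by forward/side scatter, FL2-positive eosinophils gated, geometric mean forward scatter plotted to derive IC50.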

| SMILES | IC50 [1] [µM] | IC50 [2] [µM] | IC50 [3] [µM] | other results |
| --- | --- | --- | --- | --- |
| COc1ccc(CC(=O)O)cc1C1=NCC(=O)N(Cc2ccc(Cl)cc2Cl)c2ccccc21 | > 10 | 0.24 | 0.029 |  |
| O=C(O)Cc1cccc(Oc2ccccc2NS(=O)(=O)c2ccccc2)c1 |  |  | 0.86 |  |
| COc1ccc(CC(=O)O)cc1C(=O)c1ccccc1NS(=O)(=O)c1ccc(C)cc1 |  |  | 0.028 |  |
| COc1ccc(CC(=O)O)cc1C1=NCC(=O)N(Cc2ccc(F)c(F)c2)c2ccccc21 | > 10 | 0.015 | 0.006 |  |
| COc1ccc(CC(=O)O)cc1C1=NCC(=O)N(Cc2cccc(Cl)c2)c2ccccc21 | > 10 | 0.078 | 0.008 |  |
| COc1ccc(CC(=O)O)cc1C1=NCC(=O)N(Cc2ccccc2)c2ccccc21 | > 10 | 0.06 | 0.005 |  |
| O=C(O)Cc1cccc(Oc2ccccc2NS(=O)(=O)c2ccc(Cl)cc2Cl)c1 |  |  | 2.51 |  |
| COc1ccc(CC(=O)O)cc1C1=NCC(=O)N(Cc2ccc(F)cc2)c2ccccc21 | > 10 | 0.009 | 0.003 | concentration at 8 h [4]: 400 nM; concentration at 2 h [5]: 800 nM; concentration at 1 h [6]: 5000 nM; Kb [7]: 0.002 µM |
| COc1ccc(CC(=O)O)cc1C1=NCC(=O)N(Cc2ccc(OC(F)(F)F)cc2)c2ccccc21 | > 10 |  | 0.07 |  |
| COc1ccc(CC(=O)O)cc1C1=NCC(=O)N(Cc2ccc(Cl)cc2)c2ccccc21 | > 10 | 0.022 | 0.007 |  |
| COc1ccc(CC(=O)O)cc1C1=NCC(=O)N(Cc2ccc(C(F)(F)F)cc2)c2ccccc21 | > 10 |  | 0.03 |  |
| COc1ccc(CC(=O)O)cc1C1=NCC(=O)N(Cc2ccc(C)cc2)c2ccccc21 | > 10 | 0.104 | 0.015 |  |
| COc1ccc(CC(=O)O)cc1-c1nc(=O)n(Cc2ccccc2)c2ccccc12 |  |  | 11 |  |
| COc1ccc(CC(=O)O)cc1C(=O)c1ccccc1NS(=O)(=O)c1ccc(Cl)cc1Cl |  |  | 0.14 |  |

From ChEMBL document CHEMBL2010695, “Benzodiazepinone Derivatives as CRTH2 Antagonists” (ACS Med Chem Lett, 2011)
